Source: PMC2913404 (Neurobiology of disease, 2010)
Positions of bridges follow the written chain, without caps; N, C: chain ends. Residues, ends and D or L forms follow the SMILES beside them. *: point of attachment. Biotin = O=C1N[C@H]2[C@H](CS[C@H]2CCCCC(=O)*)N1

Columns and labels:
[1] = system: Aβ1–40 peptide (amyloid aggregation); test: Thioflavin T amyloid formation assay, Aβ1–40; type: biochemical; details: Aβ1–40 50µM + peptide 50µM, 5 days, 37°C, n=3 (Fig 1C)
How it was run: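 Aβ1–40 (50 µM; stored frozen in DMSO) was mixed with equimolar test peptide (50 µM) and incubated 5 days at 37°C until amyloid formation saturated. Thioflavin T was then added, and signal was read at 490 nm with excitation at 445 nm.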

[2] = system: Aβ1–42 peptide (amyloid aggregation); test: Thioflavin T amyloid formation assay, Aβ1–42; type: biochemical; details: Aβ1–42 50µM + peptide 50µM, 5 hours, 37°C, n=3 (Fig 1C)
How it was run: (§1)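 Aβ1–40 or Aβ1–42 (50 µM) was mixed equimolar with peptide (50 µM) at 37°C until amyloid formation saturated: 5 days for Aβ1–40, 5 hours for Aβ1–42. Time courses set the read point. Thioflavin T was then added and read at 490 nm with excitation at 445 nm. Aβ alone served as positive control; peptide alone was read as background.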

[3] = Self-aggregation of SDPM1 by Thioflavin T; type: physicochemical; details: SDPM1 added alone, over time
Aβ1–42 peptide = test: Amyloid trapping assay, SDS-PAGE and Aβ1–40/42 immunoblot; type: biochemical; details: SDS-PAGE/immunoblot after mixing with Aβ1–42 (Fig 1G, 1H)
How it was run: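 Aβ1–42 (50 µM) incubated with equimolar test peptide (50 µM) or 1:500 immune serum for 5 h at 37°C. A subset of mixtures was boiled in SDS with reducing agent and run on 10–20% Tris-tricine gels, then transferred to nitrocellulose. Blots were blocked in TBST/5% milk and probed with rabbit anti-Aβ1–40/42 at 1:10,000 in TBST/2.5% milk.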

[4] = system: low molecular weight Aβ amyloid from COS7 cells transfected with APPswe; test: Precipitation from APPswe-transfected COS7 lysates; type: binding, human; details: COS7 lysate 1mg; antibody 10µg or biotin-SDPM1 50µg (Fig 1I, S1A)
How it was run: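 COS7 cells grown in DMEM/10% FCS were transfected at 40% confluence with V5-tagged human APP695, wild type or Swedish. At 48 h cells were lysed in 1% NP40/0.1% SDS/deoxycholate/EDTA buffer with protease inhibitors, sonicated and cleared at 16000g. Lysate (1 mg) was incubated overnight at 4°C with antibody (10 µg) or biotinylated peptide (50 µg), the latter captured on streptavidin agarose. Precipitates were analysed by SDS-PAGE and Aβ immunoblot.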

SDPM1 / SDPM2 peptide = test: Serum antibody titer to SDPM1/SDPM2 after immunization; type: in vivo, mouse; details: for SDPM1-specific antibody titer (SDPM1 minus SDPM2 titer): average, SEM, n=7–12 animals (Fig 2A); for antibody titers to SDPM1 and SDPM2: young (5 to 12 months), end of experiment (S2A)
Aβ amyloid = test: Serum antibody titer to Aβ amyloid after immunization; type: in vivo, mouse; details: for Aβ amyloid antibody titer: young, significant vs Mock (Fig 2C)
[5] = system: fibrillar Aβ amyloid plaques in APPswePSEN1(A246E) mouse brain; test: Amyloid plaque burden, number and area; type: in vivo
[6] = system: Aβ1–40/1–42 in APPswePSEN1(A246E) mouse brain; test: Aβ1–40/1–42 immunostaining of brain; type: in vivo; details: for Aβ1–40/42 immunostaining signal, % of control: young, with adjuvant
How it was run: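 After monthly s.c. streptavidin-peptide conjugate immunization with adjuvant, brains were collected after PBS exsanguination and bisected, then snap-frozen or fixed overnight in 2% paraformaldehyde. Some sagittal sections were pretreated with 90% formic acid for 4 min. Sections were blocked 2 h in 10% goat serum, given rabbit anti-Aβ1–40/42 overnight at 4°C, then Cy3 secondary for 1 h. Eight to twelve sections 80 µm apart were imaged at 10X with a fixed threshold.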

[7] = system: Aβ1–40 in APPswePSEN1(A246E) mouse brain; test: Aβ1–40 brain peptide level; type: in vivo; details: with adjuvant
How it was run: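 Transgenic mice received monthly subcutaneous injections of biotinylated test peptide (100 µg) conjugated overnight at 4°C to 25 µg streptavidin in TBS, emulsified 1:1 with adjuvant. TiterMax Gold was used first, then Freund's incomplete. Schedules ran 5–12 months (8 injections) or 12–18 months (7). Mock controls got TBS plus adjuvant. Brain Aβ1–40 ELISA was read at 450 nm against peptide standard curves and reported as µg/g wet brain weight.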

[8] = system: Aβ1–42 in APPswePSEN1(A246E) mouse brain; test: Aβ1–42 brain peptide level; type: in vivo; details: with adjuvant
[9] = system: Aβ amyloid species in APPswePSEN1(A246E) cortex; test: Aβ/APP immunoblot of soluble cortex fraction; type: in vivo, mouse; details: immunoblot (Fig 3G)
APPswePSEN1(A246E) mice = test: Morris water maze; type: in vivo, mouse
[10] = system: APPswePSEN1(A246E) mouse brain; test: Brain inflammation immunostaining; type: in vivo; details: young and old; for reduction of CD68 immunostaining: significant (Fig 5D); for GFAP staining signal: with adjuvant (Fig 5C); for Iba1 staining signal: with adjuvant (Fig 5E)
[11] = system: monovalent Aβ1–40 peptide; details: ref Kang et al., 2003; cited from earlier work
[12] = system: monovalent Aβ1–42 peptide; details: ref Kang et al., 2003; cited from earlier work
[13] = system: amyloid plaques in AD brain; details: ref Kang et al., 2003; cited from earlier work
[14] = system: Aβ amyloid (Aβ1–40 or Aβ1–42); test: Thioflavin T amyloid formation assay, Aβ form not distinguished; type: biochemical; details: peptide 50µM + Aβ1–40 or Aβ1–42 50µM, 37°C, n=3 (Fig 1C)
How it was run: as §1

[15] = old, in most instances (Fig 3D–F)
[16] = young, in all instances, n=7–12 animals (Fig 3A–C)
[17] = young, soluble and insoluble, cortex, hippocampus (Fig 3A, B)

## CC(C)C[C@@H]1NC(=O)[C@H](CCCNC(=N)N)NC(=O)[C@H](Cc2c[nH]c3ccccc23)NC(=O)[C@H](CCCNC(=N)N)NC(=O)CNC(=O)CNC(=O)[C@H](CCCCN)NC(=O)CNC(=O)[C@H](Cc2c[nH]c3ccccc23)NC(=O)[C@H](CC(=O)O)NC(=O)[C@@H](NC(=O)[C@H](CCC(=O)O)NC(=O)[C@H](C)NC(=O)CCCC[C@@H]2SC[C@@H]3NC(=O)N[C@@H]32)CSSC[C@@H](C(=O)NCC(=O)N2CCC[C@H]2C(=O)O)NC(=O)[C@H](C)NC(=O)[C@H](CCC(=O)O)NC(=O)[C@H]([C@@H](C)O)NC(=O)[C@H](CCCCN)NC(=O)CNC(=O)[C@H](CO)NC(=O)[C@H](C)NC(=O)CNC(=O)[C@@H]2CCCN2C(=O)[C@H](Cc2c[nH]c3ccccc23)NC1=O [SDPM1] (Biotin-AECDWGKGGRWRLWPGASGKTEACGP-OH; disulfide 3-24; C-terminus assumed)
[1]
  inhibition of amyloid aggregation: over 60%
[2]
  inhibition of amyloid aggregation: over 60%
[3]
  Thioflavin T signal of peptide alone (amyloid self-formation): did not lead to development of increased Thioflavin T signal over time
Aβ1–42 peptide
  effect on high MW Aβ aggregate formation: reduced formation of high molecular weight (MW) Aβ aggregates
  size of trapped Aβ forms (trimers and tetramers): 12–16 kDa
[4]
  precipitation of low MW Aβ amyloid from APPswe cells: tetramer Aβ amyloid precipitated from APPswe-transfected cells
SDPM1 / SDPM2 peptide; old (12 to 18 months), with adjuvant
  SDPM1-specific antibody titer (SDPM1 minus SDPM2 titer): 29 ± 6 µg/mL
SDPM1 / SDPM2 peptide; with adjuvant, young and old (Fig 2B)
  predominant antibody subtype: IgG1
SDPM1 / SDPM2 peptide; without adjuvant
  antibody titers to SDPM1 and SDPM2: 2 to 15 µg/mL
SDPM1 / SDPM2 peptide; young, with adjuvant (S2A)
  antibody titers to SDPM1 and SDPM2 vs without adjuvant: increased titers to SDPM1 and SDPM2
SDPM1 / SDPM2 peptide; young, without adjuvant (S2A)
  SDPM1 titers relative to SDPM2 titers: increased SDPM1 titers relative to SDPM2
SDPM1 / SDPM2 peptide; young, without adjuvant
  SDPM1-specific antibody titer (SDPM1 minus SDPM2 titer): 5 ± 1 µg/mL
Aβ amyloid; old, with adjuvant, Mock 11±6µg/mL, did not reach statistical significance (Fig 2C)
  Aβ amyloid (Aβ1–40/42) antibody titer: 23 ± 7 µg/mL
Aβ amyloid; with adjuvant, Mock 5±2µg/mL
  Aβ amyloid antibody titer: 21 ± 7 µg/mL
Aβ amyloid; without adjuvant, Mock 1±1 µg/mL
  Aβ amyloid antibody titer: 5 ± 1 µg/mL
[5]; hippocampus and cortex (Fig 2D, S3–4), similar with Congo Red (not shown)
  Thioflavin S staining of fibrillar amyloid (images): dramatically reduced
[5]; old, s.c. once a month with adjuvant, 12 to 18 months (Fig 2E–G, S2B)
  amyloid plaque burden, plaque number, plaque area, Thioflavin S staining: highly significant reductions in amyloid plaque burden, plaque number, plaque area, and Thioflavin S staining
[6]; cortex
  Aβ1–40/42 immunostaining signal, % of control: 25±6%
[6]; hippocampus
  Aβ1–40/42 immunostaining signal, % of control: 14±3%
[6]; old, with adjuvant (S2C)
  Aβ1–40/42 staining signal: also reduced in old mice
[7]; [15]
  reduction in Aβ1–40 peptide level: greater than 50%
[7]; young, cerebellum (Fig 3C)
  Aβ1–40 cerebellum level: significantly reduced
[7]; [16]
  reduction in Aβ1–40 peptide level: greater than 50%
[7]; [17]
  Aβ1–40 brain level, significance of reduction: significant reduction in both soluble and insoluble Aβ1–40 and Aβ1–42
[8]; [15]
  reduction in Aβ1–42 peptide level: greater than 50%
[8]; old, insoluble fraction, cortex (Fig 3D)
  reduction in Aβ1–42 peptide level: 65–75%
[8]; old, insoluble fraction, hippocampus (Fig 3E)
  reduction in Aβ1–42 peptide level: 65–75%
[8]; [16]
  reduction in Aβ1–42 peptide level: greater than 50%
[8]; [17]
  Aβ1–42 brain level, significance of reduction: significant reduction in both soluble and insoluble Aβ1–40 and Aβ1–42
[9]
  high and low MW Aβ amyloid species: large reductions in both high and low MW Aβ amyloid species
APPswePSEN1(A246E) mice; old (12 to 18 mo), with adjuvant (Fig 4D)
  escape latency: no improvement
APPswePSEN1(A246E) mice; old (12 to 18 mo), with adjuvant (Fig 4E)
  probe test: no improvement
APPswePSEN1(A246E) mice; young (5 to 12 mo), with adjuvant (Fig 4B)
  probe test, time in platform quadrant: improved significantly compared to controls, spending almost the same amount of time in the appropriate quadrant as WT animals
[10]; cortex, with adjuvant
  reduction of CD68 immunostaining: ≥ 50%
[10]; hippocampus, with adjuvant
  reduction of CD68 immunostaining: ≥ 50%
[10]
  GFAP staining signal: no significant changes
  Iba1 staining signal: no significant changes
[10]; with adjuvant, not shown
  CD3, CD4, CD8, B220 brain parenchymal staining: no evidence for brain parenchymal staining
[11]
  binding to monovalent Aβ1–40 peptide: does not bind monovalent Aβ1–40 or Aβ1–42 peptide
[12]
  binding to monovalent Aβ1–42 peptide: does not bind monovalent Aβ1–40 or Aβ1–42 peptide
[13]
  binding to amyloid plaques in AD brain: most efficacious in binding amyloid plaques in AD brain

## DWGKGGRWRLWPGASGKTEA [SDPM2]
[14]
  Thioflavin T signal decrease: no significant decrease in Thioflavin T signal
Aβ1–42 peptide
  effect on high MW Aβ aggregate formation: had no effect on Aβ amyloid formation in vitro
SDPM1 / SDPM2 peptide; any condition (Fig 2A)
  SDPM1-specific antibody titers: never showed SDPM1-specific antibody titers under any conditions
SDPM1 / SDPM2 peptide; without adjuvant
  antibody titers to SDPM1 and SDPM2: 2 to 15 µg/mL
[6]; S2C
  Aβ staining levels vs mock-immunized: not significantly reduced, though it trended downward compared to mock-immunized animals
[10]
  GFAP staining signal: no significant changes
  Iba1 staining signal: no significant changes
